Data set [1] is described as follows: Apparent permeability of the compound assessed as membrane retention after 5 hrs by PAMPA. Format: ADME. The procedure, abridged:
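PAMPA passive permeability measured as Papp (10⁻⁶ cm s⁻¹). Membrane retention is the percentage of compound that fails to reach the acceptor compartment. Mean of at least two experiments.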

A short description of data set [2]: Half life in human plasma at 1 mM by HPLC analysis. Format: ADME, cell-free. The procedure, abridged: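 Incubated at 37 °C in pooled human plasma. Loss of substrate and formation of parent drug followed by HPLC. Mean of at least two experiments.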
Data set [3] can be described thus: cells. The note with it: Mus musculus, 32D, 48 h.
Data set [4] has as its target Proto-oncogene tyrosine-protein kinase Src (Homo sapiens) (UniProt P12931). Put plainly: Inhibition of recombinant c-SRC (unknown origin) at 100 uM after 5 mins by scintillation counting analysis in presence of [gamma32P]ATP.
A short description of data set [5]: Metabolic stability in human liver microsomes assessed as compound remaining at 50 uM after 60 mins by UV/LC/MS analysis. Format: ADME, Microsome. The note with it: read-out: Stability. The procedure, abridged:
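Human pooled liver microsomes, incubated at 37 °C for 1 h to simulate phase I metabolism. Parent drug and metabolites are then quantified by LC–MS. Stability is given as the percentage of unmodified drug remaining.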

In data set [6] the target is Proto-oncogene tyrosine-protein kinase Src (Mus musculus) (UniProt P05480). Nature of the data set: Inhibition of c-SRC phosphorylation at Y416 in mouse 32D cells expressing BCR/ABL fusion protein p210 at 1 uM by Western blotting analysis. It counts as cell-based. In outline:
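32D cells treated with 1 μM compound. Phosphorylated (active) c-Src and c-Abl detected by Western blot with β-actin as loading control. Dasatinib used as reference dual inhibitor.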

A short description of data set [7]: Half life in water at 500 uM by HPLC analysis. It counts as physicochemical. In outline:
(§1)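 Compounds dissolved at 500 μM in methanol, water, or PBS (12.5 μM, pH 7.4). Mean of at least two experiments.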

The nature of data set [8]: Half life in methanol at 500 uM by HPLC analysis. It counts as physicochemical. The procedure, abridged: as §1
The target in data set [9] is Tyrosine-protein kinase ABL1 (Homo sapiens) (UniProt P00519). Nature of the data set: Inhibition of recombinant wild type c-ABL (unknown origin) at 100 uM after 5 mins by scintillation counting analysis in presence of [gamma32P]ATP.
Tyrosine-protein kinase ABL1 (Homo sapiens), sequence (P00519 whole entry): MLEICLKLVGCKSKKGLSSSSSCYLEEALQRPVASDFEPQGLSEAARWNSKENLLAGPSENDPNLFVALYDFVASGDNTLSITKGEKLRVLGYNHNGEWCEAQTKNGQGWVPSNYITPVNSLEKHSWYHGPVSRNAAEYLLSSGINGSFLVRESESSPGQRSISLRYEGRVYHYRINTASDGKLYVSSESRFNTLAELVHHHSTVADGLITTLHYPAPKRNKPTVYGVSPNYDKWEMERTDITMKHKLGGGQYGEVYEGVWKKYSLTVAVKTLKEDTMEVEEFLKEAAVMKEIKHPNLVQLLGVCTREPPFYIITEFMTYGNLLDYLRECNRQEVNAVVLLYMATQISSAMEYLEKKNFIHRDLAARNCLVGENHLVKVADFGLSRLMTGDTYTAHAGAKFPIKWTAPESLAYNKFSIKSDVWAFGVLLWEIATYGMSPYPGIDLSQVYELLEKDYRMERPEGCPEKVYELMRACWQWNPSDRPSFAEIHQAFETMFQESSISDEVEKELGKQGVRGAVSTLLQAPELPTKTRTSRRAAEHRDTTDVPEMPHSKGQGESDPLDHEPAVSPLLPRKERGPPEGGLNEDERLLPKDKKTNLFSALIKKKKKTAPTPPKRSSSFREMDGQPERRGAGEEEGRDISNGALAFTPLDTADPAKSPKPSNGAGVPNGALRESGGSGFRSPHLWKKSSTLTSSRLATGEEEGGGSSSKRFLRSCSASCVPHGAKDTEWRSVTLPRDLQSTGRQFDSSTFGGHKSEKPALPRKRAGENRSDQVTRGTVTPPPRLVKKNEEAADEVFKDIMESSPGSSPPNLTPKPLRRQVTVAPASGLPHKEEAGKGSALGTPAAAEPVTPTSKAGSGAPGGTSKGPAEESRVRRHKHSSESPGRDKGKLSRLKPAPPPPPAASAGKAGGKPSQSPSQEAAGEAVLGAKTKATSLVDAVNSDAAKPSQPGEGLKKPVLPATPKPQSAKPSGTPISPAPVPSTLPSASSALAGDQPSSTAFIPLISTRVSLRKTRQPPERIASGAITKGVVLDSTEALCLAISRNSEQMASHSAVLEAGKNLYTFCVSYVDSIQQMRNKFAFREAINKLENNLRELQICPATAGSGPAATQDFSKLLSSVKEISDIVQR
A short description of data set [10]: Half life in phosphate buffer at 500 uM at pH 7.4 by HPLC analysis. It counts as physicochemical. In outline: as §1
Data set [11] can be described thus: cells. The note with it: Mus musculus, 32D, 48 h. This is another data set of the same source.
The nature of data set [12]: Apparent permeability of the compound after 5 hrs by PAMPA. It counts as ADME. As to conditions: for Papp at 5 h: PAMPA.
A short description of data set [13]: Thermodynamic solubility of the compound in water at 1 mg after 24 hrs by UV/LC-MS analysis. It counts as physicochemical. The note with it: read-out: Therm_solubility. The procedure, abridged:
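Aqueous solubility: compound concentration measured by UV/LC−MS after filtration through a 0.45 μm nylon filter. Mean of at least two experiments.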

SMILES strings stand for the structures. In brackets after ≈: the same amount, converted by molar mass. Activity calls are given as the source filed them. The calls are words filed in the database; no cut-off is given here. Bounds are passed on as bounds.

Proto-oncogene tyrosine-protein kinase Src (Mus musculus), sequence (P05480 2-535 limits assumed): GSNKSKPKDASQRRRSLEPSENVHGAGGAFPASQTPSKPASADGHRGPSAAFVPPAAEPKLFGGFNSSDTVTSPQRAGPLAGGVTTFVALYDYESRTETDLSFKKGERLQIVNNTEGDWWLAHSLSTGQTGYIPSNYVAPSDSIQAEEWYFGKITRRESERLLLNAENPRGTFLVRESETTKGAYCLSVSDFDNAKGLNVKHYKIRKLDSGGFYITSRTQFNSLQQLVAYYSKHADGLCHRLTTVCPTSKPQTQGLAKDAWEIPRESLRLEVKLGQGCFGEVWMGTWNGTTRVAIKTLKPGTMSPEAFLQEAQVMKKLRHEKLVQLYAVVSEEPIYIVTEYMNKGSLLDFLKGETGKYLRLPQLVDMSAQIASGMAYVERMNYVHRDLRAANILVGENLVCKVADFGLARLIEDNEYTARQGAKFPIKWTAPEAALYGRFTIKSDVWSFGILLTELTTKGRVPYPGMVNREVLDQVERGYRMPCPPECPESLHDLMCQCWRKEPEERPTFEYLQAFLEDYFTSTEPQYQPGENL
Proto-oncogene tyrosine-protein kinase Src (Homo sapiens), sequence (P12931 2-536 limits assumed): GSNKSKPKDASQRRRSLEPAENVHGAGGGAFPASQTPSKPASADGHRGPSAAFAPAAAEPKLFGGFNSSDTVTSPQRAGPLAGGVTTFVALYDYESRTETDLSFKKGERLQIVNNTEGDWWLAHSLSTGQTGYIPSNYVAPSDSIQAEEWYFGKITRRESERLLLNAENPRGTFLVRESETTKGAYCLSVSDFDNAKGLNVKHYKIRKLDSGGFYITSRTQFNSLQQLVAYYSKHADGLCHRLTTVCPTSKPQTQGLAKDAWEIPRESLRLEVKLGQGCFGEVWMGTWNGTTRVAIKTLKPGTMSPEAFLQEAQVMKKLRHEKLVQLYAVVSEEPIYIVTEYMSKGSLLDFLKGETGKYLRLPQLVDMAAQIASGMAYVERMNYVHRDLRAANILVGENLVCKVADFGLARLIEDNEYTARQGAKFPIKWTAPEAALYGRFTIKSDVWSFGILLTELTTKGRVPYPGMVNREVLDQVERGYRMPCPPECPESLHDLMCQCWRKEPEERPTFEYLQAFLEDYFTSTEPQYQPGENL

Regarding `CSc1nc(N(C(=O)OCCN2CCN(C)CC2)c2cccc(Br)c2)c2cnn(CC(C)c3ccccc3)c2n1` (stereo not given), the R% in [1] is 67.3%. Further, the half-life at 1000 µM in [2] came out at 3.22 h. In addition, the figures for the 50% inhibitory concentration (IC50) in “cells [3]” and in the data set “cells [11]” were 2.6 µM and 2.8 µM, respectively. Besides, the inhibition entry in data set [4] and in [9] was “inactive” in each case. Moreover, in [5], the remaining at 1 h, 50 µM amounted to 99.9%. The “Inhibition of c-SRC Y416 phosphorylation (qualitative)” value (“Inhibition … (qualitative)” below) in data set [6] is “Active”. For the same molecule, the half-life at 500 µM in [7], in data set [8] and in data set [10] was greater than 48 h throughout. Also, the Papp in data set [12] (pampa, 5 h) stood at 2.11 ×10⁻⁶ cm/s.
In [2], `CCCCN(C(=O)OCCN1CCN(C)CC1)c1nc(SCC)nc2c1cnn2CC(Cl)c1ccccc1` (stereo not given) showed a half-life at 1000 µM of 0.467 h. For the same molecule, the results for the IC50 in the data set “cells [3]” and in “cells [11]” were 2.4 µM and 1.2 µM, respectively. Also, the inhibition result in [4] and in data set [9] was “inactive” in each case. Besides, the “Inhibition … (qualitative)” value in [6] is “Active”. In addition, the half-life at 500 µM is 0.5 h in [7], 2.08 h in data set [8] and 1.05 h in data set [10].
Consider `CSc1nc(Nc2cccc(Br)c2)c2cnn(CC(C)c3ccccc3)c2n1` (stereo not given), for which the solubility thermodynamic at 24 h in [13] was 0.01 µg/mL (≈ 0.022 µM). For the same molecule, the R% in [1] is recorded as 80.4%. Also, the IC50 in “cells [3]” stood at 5.8 µM; in “cells [11]” it was 6.2 µM. Besides, the remaining at 1 h, 50 µM in data set [5] worked out at 95.1%. Further, the “Inhibition … (qualitative)” value in data set [6] is “Active”. Further, in data set [12], the Papp at 5 h turned out to be 0.01 ×10⁻⁶ cm/s.
With `CCCCNc1nc(SCC)nc2c1cnn2CC(Cl)c1ccccc1` (stereo not given), in data set [13], the solubility thermodynamic at 24 h turned out to be 0.05 µg/mL (≈ 0.128 µM). For the same molecule, in [1], the R% came to 44.9%. Besides, the IC50 in “cells [3]” came out at 6.7 µM; in the data set “cells [11]”, 3.5 µM. In [5], the remaining at 1 h, 50 µM is 91.5%. In addition, the “Inhibition … (qualitative)” value in [6] was “Active”. Besides, in data set [12], the apparent permeability (Papp) at 5 h stood at 5.99 ×10⁻⁶ cm/s.

Source of the values: ChEMBL document CHEMBL2407017, “Pyrazolo[3,4-d]pyrimidine Prodrugs: Strategic Optimization of the Aqueous Solubility of Dual Src/Abl Inhibitors” (ACS Med Chem Lett, 2013).
